Among the data in ChEMBL document CHEMBL1687720 (Antimicrob Agents Chemother, 2009) are Activity, inhibition of growth and FIC50 values, retold here.

The subject of data set [1] is Plasmodium falciparum. Briefly: Upregulation of gamma-glutamylcysteine synthetase mRNA level in Plasmodium falciparum 3D7 trophozoites at 126 nM after 12 hrs by RT-qPCR analysis relative to untreated control. Format: functional. An outline of the steps:
(§1)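 Synchronized 3D7 trophozoites in RPMI/Albumax culture at 37°C under 3% O2, 3% CO2 were exposed 12, 15 or 18 h, then harvested by 0.02% saponin lysis. RNA was reverse-transcribed and analyzed by real-time PCR in quadruplicate. Quantification used ΔΔCT with 18S rRNA reference (LDH also checked), expressed as % of untreated control.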
Background: Real-time PCR tracks product formation cycle by cycle.

Data set [2] concerns A549. Briefly: Effect on glutathione reductase expression in human A549 cells assessed as transcript level at 5 nM after 24 hrs by RT-qPCR analysis relative to untreated control. The class given is functional. The settings on record: in the assay text read “5 µM” for “5 nM”. The gist of the method:
(§2)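 A549 cells are seeded at 2.5 × 10^5 per 25-cm2 well. At 40–45% confluence they are treated for 24 h with 166 or 662 μM, 158 or 315 μM, or 5 or 24 μM compound; controls receive <5% DMSO. Total RNA is DNase-treated and qRT-PCR is run in quadruplicate. Values are normalized to GAPDH and given as % of untreated control.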

The subject of data set [3] is A549. Nature of the data set: Cytotoxicity against human A549 cells after 24 hrs by Trypan blue assay. The following applies: a549, 24 h.
The subject of data set [4] is A549. Nature of the data set: Effect on glutathione peroxidase expression in human A549 cells assessed as transcript level at 24 nM after 24 hrs by RT-qPCR analysis relative to untreated control. The class given is functional. The settings on record: in the assay text read “24 µM” for “24 nM”. An outline of the steps:
as §2

In another data set the test system is Plasmodium berghei. Nature of the data set: Antimalarial activity against Plasmodium berghei infected in mouse assessed as reduction in parasite load at 10 mg/kg for 4 days treated postinfection measured on day 4. The arrangement: scale not given: the % may be the effect or the level left. The class given is functional. The gist of the method: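 Murine Plasmodium berghei infection model. Compound given subcutaneously at 10 mg/kg for 4 days after infection, 13 treated mice and 13 controls. Parasitemia is compared with untreated controls, with significance by Fisher's exact test.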

Data set [5] concerns Plasmodium falciparum. Briefly: Antiplasmodial activity against chloroquine-sensitive Plasmodium falciparum 3D7 assessed as inhibition of trophozoite stage parasite growth at 526 nM after 24 hrs by [3H]hypoxanthine incorporation assay. The settings on record: 3D7, read-out: GI. Format: functional. An outline of the steps: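 P. falciparum 3D7 is synchronized with sorbitol. […] Cells are washed four times, then labelled with [3H]hypoxanthine for 24 h. Growth is given as % of untreated control for each stage, in triplicate.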

In data set [6] the test system is Plasmodium falciparum. Nature of the data set: Upregulation of glutathione synthetase mRNA level in Plasmodium falciparum 3D7 trophozoites at 126 nM after 15 hrs by RT-qPCR analysis relative to untreated control. The class given is functional. An outline of the steps: as §1
The test system of data set [7] is A549. Briefly: Effect on glutathione peroxidase expression in human A549 cells assessed as transcript level at 662 nM after 24 hrs by RT-qPCR analysis relative to untreated control. The class given is functional. The settings on record: in the assay text read “662 µM” for “662 nM”. The gist of the method:
as §2

Data set [8] relates to Plasmodium falciparum. Briefly: Antiplasmodial activity against chloroquine-resistant Plasmodium falciparum K1 in presence of quinine. The class given is functional.
Data set [9] relates to A549. Nature of the data set: Effect on glutathione reductase expression in human A549 cells assessed as transcript level at 166 nM after 24 hrs by RT-qPCR analysis relative to untreated control. Format: functional. The following applies: in the assay text read “166 µM” for “166 nM”. The gist of the method: as §2
Data set [10] has as its system A549. Nature of the data set: Effect on glutathione reductase expression in human A549 cells assessed as transcript level at 662 nM after 24 hrs by RT-qPCR analysis relative to untreated control. Format: functional. The settings on record: in the assay text read “662 µM” for “662 nM”. The gist of the method: as §2
Data set [11] concerns the target T1, Glutathione reductase, mitochondrial (Homo sapiens) (UniProt P00390).
T1 sequence (whole entry): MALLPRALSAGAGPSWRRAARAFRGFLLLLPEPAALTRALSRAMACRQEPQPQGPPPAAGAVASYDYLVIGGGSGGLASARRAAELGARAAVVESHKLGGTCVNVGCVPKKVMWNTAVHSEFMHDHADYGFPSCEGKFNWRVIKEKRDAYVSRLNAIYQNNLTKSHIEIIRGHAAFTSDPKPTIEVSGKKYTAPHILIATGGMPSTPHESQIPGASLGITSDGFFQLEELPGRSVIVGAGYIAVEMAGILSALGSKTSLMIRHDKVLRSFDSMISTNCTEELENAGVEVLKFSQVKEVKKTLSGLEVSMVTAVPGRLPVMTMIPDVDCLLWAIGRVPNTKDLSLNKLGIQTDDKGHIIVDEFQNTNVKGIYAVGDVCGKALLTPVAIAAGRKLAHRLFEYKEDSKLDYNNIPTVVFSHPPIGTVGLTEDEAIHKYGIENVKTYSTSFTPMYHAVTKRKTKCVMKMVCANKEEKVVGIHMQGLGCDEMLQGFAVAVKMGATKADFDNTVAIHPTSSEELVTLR
Briefly: Inhibition of glutathione reductase in human A549 cells assessed as enzyme activity at 166 µM after 24 hrs relative to untreated control. The arrangement: scale not given: the % may be the effect or the level left.

Data set [12] relates to Plasmodium falciparum. Briefly: Antiplasmodial activity against chloroquine-resistant Plasmodium falciparum K1 in presence of amodiaquine. Format: functional.
For data set [13], the system named is Plasmodium falciparum. Nature of the data set: Antiplasmodial activity against chloroquine-resistant Plasmodium falciparum K1 in presence of artesunate. The class given is functional.
Data set [14] relates to A549. Briefly: Effect on glutathione peroxidase expression in human A549 cells assessed as transcript level at 315 nM after 24 hrs by RT-qPCR analysis relative to untreated control. Format: functional. The following applies: in the assay text read “315 µM” for “315 nM”. An outline of the steps:
as §2

A further data set addresses Thioredoxin reductase (Homo sapiens, UniProt Q16881+Q9NNW7+Q86VQ6). Briefly: Inhibition of thioredoxin reductase in human A549 cells assessed as enzyme activity at 158 µM after 24 hrs by DTNB assay relative to untreated control. Also on record: scale not given: the % may be the effect or the level left.
Data set [15] deals with A549. Briefly: Inhibition of glutathione S-transferase in human A549 cells assessed as enzyme activity at 158 µM after 24 hrs relative to untreated control. The arrangement: scale not given: the % may be the effect or the level left.
Data set [16] has as its system A549. Nature of the data set: Effect on thioredoxin reductase expression in human A549 cells assessed as transcript level at 315 nM after 24 hrs by RT-qPCR analysis relative to untreated control. Format: functional. The following applies: in the assay text read “315 µM” for “315 nM”. An outline of the steps:
as §2

The subject of data set [17] is A549. Briefly: Effect on glutathione peroxidase expression in human A549 cells assessed as transcript level at 158 nM after 24 hrs by RT-qPCR analysis relative to untreated control. Format: functional. The settings on record: in the assay text read “158 µM” for “158 nM”. The gist of the method:
as §2

The subject of data set [18] is A549. Nature of the data set: Inhibition of glutathione S-transferase in human A549 cells assessed as enzyme activity at 315 µM after 24 hrs relative to untreated control. Also on record: scale not given: the % may be the effect or the level left.
The target in data set [19] is T1, Glutathione reductase, mitochondrial (Homo sapiens). Nature of the data set: Inhibition of glutathione reductase in human A549 cells assessed as enzyme activity at 158 µM after 24 hrs relative to untreated control. Also on record: scale not given: the % may be the effect or the level left.
Data set [20] has the same target. Nature of the data set: Inhibition of glutathione reductase in human A549 cells assessed as enzyme activity at 315 µM after 24 hrs relative to untreated control. Also on record: scale not given: the % may be the effect or the level left.

Turning to `O=c1oc2c(O)c(O)c(O)c3c(=O)oc4c(O)c(O)c(O)c1c4c23` [CORULEOELLAGIC ACID], the Activity is 111% in the data set on Plasmodium falciparum [1]; 77% in the data set on A549 [2]; “Non-toxic” with A549 [3]; 71% in the data set on A549 [4]; 84% with Plasmodium berghei; 128% with Plasmodium falciparum [6]. Further, the inhibition of growth at 0.526 µM with Plasmodium falciparum [5] was greater than 95%.

Regarding `O=c1oc2c(O)c(O)cc3c(=O)oc4c(O)c(O)cc1c4c23` [ELLAGIC ACID], the Activity with A549 [7] is 150%; in the data set on A549 [9], 152%; with A549 [10], 125%; in data set [11] it was 87%. In addition, the FIC50 in the data set with Plasmodium falciparum [8], with Plasmodium falciparum [12] and in the data set with Plasmodium falciparum [13] was 1 in each case.

Take `O=c1oc2c(O)c(O)c(O)c3c(=O)oc4c(O)c(O)cc1c4c23` [FLAVELLAGIC ACID]: the Activity in the data set on A549 [14] was 77%; on Thioredoxin reductase it was 91%; in the data set with A549 [15], 99%; with A549 [16], 61%; in the data set with A549 [17], 107%; with A549 [18], 121%. Also, the Activity in [19] was 87%; in data set [20], 119%.
